Data set [1] concerns SK-N-SH. Description: Antiproliferative activity against human SK-N-SH cells after 72 hrs by sulforhodamine staining method. Type of data set: functional. In outline: (§1)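 Panel of 83 solid-tumour lines plus resting PBMC, run by the DTP NCI sulforhodamine B staining protocol. Compound exposure 72 h, concentrations from 0.0001 to 10 μM. GI50 taken per line; z-scores computed relative to the panel mean GI50.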

Data set [2] in a line: Antiproliferative activity against human MDA-MB-436 cells after 72 hrs by sulforhodamine staining method. Format: functional. The conditions noted are these: MDA-MB-436, 72 h. Summed up:
as §1

For data set [3], the system named is 5637. Briefly: Antiproliferative activity against human 5637 cells after 72 hrs by sulforhodamine staining method. Format: functional. The conditions noted are these: Homo sapiens, 5637, 72 h. In outline: as §1
Data set [4] concerns COLO 205. Description: Antiproliferative activity against human COLO205 cells after 72 hrs by sulforhodamine staining method. Format: functional. The conditions noted are these: COLO 205, 72 h. In outline:
as §1

For data set [5], the system named is SK-MEL-28. Briefly: Antiproliferative activity against human SK-MEL-28 cells after 72 hrs by sulforhodamine staining method. Type of data set: functional. The note with it: SK-MEL-28, 72 h. In outline: as §1
Data set [6] has as its system MIA PaCa-2. Description: Antiproliferative activity against human MIAPaCa2 cells after 72 hrs by sulforhodamine staining method. Format: functional. The note with it: MIA PaCa-2, 72 h. In outline: as §1
The subject of data set [7] is HT-1080. Briefly: Antiproliferative activity against human HT1080 cells after 72 hrs by sulforhodamine staining method. Format: functional. The conditions noted are these: HT-1080, 72 h. In outline: as §1
The subject of data set [8] is A-375. Briefly: Antiproliferative activity against human A375 cells after 72 hrs by sulforhodamine staining method. Type of data set: functional. The note with it: A-375, 72 h. Summed up: as §1
Data set [9] relates to ASPC1. Briefly: Antiproliferative activity against human AsPC1 cells after 72 hrs by sulforhodamine staining method. The note with it: ASPC1, 72 h. Format: functional. Summed up:
as §1

A short description of data set [10]: Antiproliferative activity against human resting PBMC after 72 hrs by sulforhodamine staining method. Type of data set: cell-based. In outline: as §1
For data set [11], the system named is K562. Briefly: Cell cycle arrest in human K562 cells assessed as accumulation at G2/M phase at 30 nM after 24 hrs by flow cytometric analysis. Format: functional, cell-based. In outline:
(§2)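 K562 cells (2 × 10^5/mL) exposed to graded concentrations for 24 h at 37 °C; vehicle DMSO/MeOH 1:1. Washed in PBS, fixed in ice-cold 70% ethanol, stained 30 min with propidium iodide 0.02 mg/mL plus RNase 0.2 mg/mL. DNA content read by flow cytometry with 488 nm excitation; G2/M fraction scored.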

In data set [12] the test system is SK-N-AS. Description: Antiproliferative activity against human SK-N-AS cells after 72 hrs by sulforhodamine staining method. Format: functional. In outline:
as §1

Data set [13] deals with K562. Briefly: Cell cycle arrest in human K562 cells assessed as accumulation at G2/M phase at 0.003 to. 1 ug/ml after 24 hrs by flow cytometric analysis. Type of data set: functional, cell-based. In outline: as §2
(In general: Flow cytometry measures light scatter and fluorescence of single cells or particles in a stream.)

Data set [14] deals with BXPC-3. Briefly: Antiproliferative activity against human BxPC3 cells after 72 hrs by sulforhodamine staining method. Format: functional. The note with it: BXPC-3, 72 h. In outline: as §1
Data set [15] deals with HT-29. Description: Antiproliferative activity against human HT-29 cells after 72 hrs by sulforhodamine staining method. Format: functional. The note with it: HT-29, 72 h. In outline:
as §1

Data set [16] relates to K562. Description: Antiproliferative activity against human K562 cells after 48 hrs by hemocytometric analysis. Format: functional, cell-based. The conditions noted are these: K562, 48 h. Summed up:
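K562 cells in RPMI 1640 with 10% FBS at 37 °C/5% CO2, plated at 2 × 10^5 cells/mL. Compounds in DMSO/methanol 1:1, final vehicle 0.5%. Cells counted in a Neubauer hemocytometer after 48 h and expressed as % of untreated control. Triplicate wells, three experiments; IC50 by nonlinear regression.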

A short description of data set [17]: cells. The conditions noted are these: Homo sapiens, 451Lu, 48 h.
Data set [18] concerns SK-OV-3. Briefly: Antiproliferative activity against human SKOV3 cells after 48 hrs by alamar blue assay. Format: functional, cell-based. The note with it: SK-OV-3, 48 h. In outline: (§3)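 Cells seeded in growth medium and grown 24 h at 37 °C/5% CO2. 10 mM DMSO stocks diluted in half-log steps into medium, final DMSO 0.316%. After 45 h of compound exposure, AlamarBlue (resazurin) added for a further 3 h, giving 48 h total. Fluorescence read at 590 nm against untreated and cell-free blanks. At least two replicates; IC50 by nonlinear regression.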
In general terms: The colour change of resazurin is a common sign of viable cells or microbes.

The target of data set [19] is Tubulin (Sus scrofa, UniProt P02554+P02550). Description: Inhibition of pig tubulin polymerization determined after 45 mins at 37 degC by turbidimetric analysis. Format: protein assay. In outline:
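Microtubule protein (80–90% tubulin with MAPs) from porcine brain, isolated by two cold/warm cycles. Buffer: 20 mM PIPES pH 6.8, 80 mM NaCl, 0.5 mM MgCl2, 1 mM EGTA, 1 mM DTT. Protein at 1.2 mg/mL (about 10 μM tubulin) with 0.6 mM GTP, 1% DMSO, 37 °C.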

Data set [20] deals with RD. Briefly: Antiproliferative activity against human RD cells after 72 hrs by sulforhodamine staining method. Type of data set: functional. Summed up: as §1
Data set [21] concerns BT-549. Briefly: Antiproliferative activity against human BT549 cells after 48 hrs by alamar blue assay. The note with it: BT-549, 48 h. Type of data set: functional, cell-based. In outline:
as §3

For data set [22], the system named is IGROV-1. Description: Antiproliferative activity against human IGROV1 cells after 72 hrs by sulforhodamine staining method. Type of data set: functional. The conditions noted are these: IGROV-1, 72 h. Summed up:
as §1

For data set [23], the system named is NCI-H460. Description: Antiproliferative activity against human NCI-H460 cells after 48 hrs by alamar blue assay. Type of data set: functional, cell-based. The conditions noted are these: NCI-H460, 48 h. Summed up: as §3
The subject of data set [24] is MG-63. Description: Antiproliferative activity against human MG63 cells after 72 hrs by sulforhodamine staining method. Type of data set: functional. The conditions noted are these: MG-63, 72 h. Summed up: as §1
The subject of data set [25] is DLD-1. Description: Antiproliferative activity against human DLD1 cells after 48 hrs by alamar blue assay. Format: functional, cell-based. The note with it: DLD-1, 48 h. In outline: as §3
Data set [26] is described as follows: Antiproliferative activity against human MT3 cells after 72 hrs by sulforhodamine staining method. Type of data set: functional. The conditions noted are these: MT-3, 72 h. In outline:
as §1

Data set [27] deals with SW480. Briefly: Antiproliferative activity against human SW480 cells after 48 hrs by alamar blue assay. Type of data set: functional, cell-based. The conditions noted are these: SW480, 48 h. In outline:
as §3

The subject of data set [28] is COLO-678. Description: Antiproliferative activity against human COLO-678 cells after 72 hrs by sulforhodamine staining method. Type of data set: functional. The note with it: COLO-678, 72 h. Summed up:
as §1

The test system of data set [29] is Potorous tridactylus. Briefly: Inhibition of tubulin polymerization in Potorous tridactylus Ptk2 cells assessed as destruction of microtubule network at 5 uM after 1 hr by immunofluorescence assay. In outline: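 PtK2 cells exposed 1 h to 5 μM compound in RPMI medium with 2% DMSO; solvent-only controls. Microtubules labelled with Cy3-anti-tubulin antibody and examined by immunofluorescence microscopy.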

Data set [30] has as its system COLO 205. Briefly: Antiproliferative activity against human COLO205 cells after 48 hrs by alamar blue assay. Format: functional, cell-based. The note with it: COLO 205, 48 h. In outline:
as §3

The text below walks through data of ChEMBL document CHEMBL1799999, “N-benzoylated phenoxazines and phenothiazines: synthesis, antiproliferative activity, and inhibition of tubulin polymerization” (J Med Chem, 2011).

As a reminder, the GI50 is the concentration giving 50% growth inhibition. Lower therefore signals greater sensitivity of the cells. The pIC50 is −log10 of the IC50, conventionally taken in molar units. By IC50 is commonly meant the midpoint of a concentration-inhibition curve.

The structures appear in SMILES notation. pIC50: −log10 of the molar value. The source made the active and inactive calls. No cut-off for these calls is given here.

Take `COc1ccc(C(=O)N2c3ccccc3Oc3cc(C#N)ccc32)cc1O`: the 50% growth inhibitory concentration (GI50) in data set [1] amounted to 1.8 nM; in data set [2], 1130 nM; in [3] it was 1.9 nM; in [4], 4260 nM; in data set [5], 2 nM; in [6], 8410 nM. In addition, the GI50 in [7] is 2.6 nM; in data set [8], 2.7 nM; in data set [9], > 10000 nM; in data set [12] it was 1.8 nM; in data set [14] it was 2250 nM; in data set [15] it was 5600 nM. Besides, the GI50 in data set [20] is 2 nM; in [22] it was 63.3 nM; in [24], 1.8 nM; in data set [26] it was 95.1 nM; in data set [28] it was 62.3 nM. Besides, the GI50 at 72 h in data set [10] is > 10000 nM. The outcome in [11] and in data set [13] was Active. In addition, the negative logarithm of the IC50 (pIC50) in data set [16] was 7.96; in data set [17], 8.22; in data set [18], 7.62; in [21], 7.80; in data set [23], 7.40; in data set [25] it was 7.80. Further, the pIC50 in [27] was 7.54. In data set [19], this molecule returned an IC50 of 520 nM.

For `COc1cc2c(c(OC)c1OC)-c1ccc(OC)c(=O)cc1[C@@H](NC(C)=O)CC2` [COLCHICINE], in [29], the inhibition result was “Active”. Also, the result in [13] was Active. Further, the pIC50 in data set [17] was 7.77; in data set [18], 7.54; in [30], 7.68; in [21], 7.64; in data set [23] it was 7.57; in [25] it was 7.05. This molecule showed a pIC50 in data set [27] of 7.52.

`COc1ccc(C(=O)N2c3ccccc3Oc3cc(C#N)ccc32)cc1`: in data set [9], the 50% growth inhibitory concentration (GI50) is > 10000 nM. Besides, in [10], the 50% growth inhibitory concentration (GI50) at 72 h was > 10000 nM. For the same molecule, the result in [11] and in [13] was Active. The pIC50 in [16] was 7.85; in data set [17], 8.70; in [18], 8.22; in data set [30], 8.22; in [21], 8.10; in data set [23], 7.82. In addition, the results for the pIC50 in [25] and in data set [27] were 8.05 and 8.10, respectively. This molecule also registered an IC50 in data set [19] of 730 nM.

Take `COc1ccc(C(=O)N2c3ccccc3Oc3ccc(Cl)cc32)cc1O`: in data set [9], the GI50 was > 10000 nM. Moreover, the GI50 at 72 h in data set [10] was > 10000 nM. Also, in [29], the inhibition entry is “Active”. Moreover, the pIC50 is 7.10 in data set [16]; 7.57 in [17]; 6.77 in data set [18]; 5.57 in [30]; 6.49 in [21]; 6.41 in [23]. Also, the negative logarithm of the IC50 (pIC50) in data set [25] is 6.64; in [27], 6.62. In data set [19], this molecule yielded an IC50 of 730 nM.
